The source made the active and inactive calls. No cut-off for these calls is given here.
What was measured:
[1] = molecular target: Replicase polyprotein 1ab (Middle East respiratory syndrome-related coronavirus (isolate UnitedKingdom/H123990006/2012) (Betacoronavirus England 1) (Humancoronavirus EMC)) (UniProt K9N7C7); assay: (§1) Inhibition of MERS-CoV papain-like protease using Z-Arg-Leu-Arg-Gly-Gly-AMC as substrate preincubated for 5 mins followed by substrate addition and measured for 10 mins by fluorescence assay; parameters: concentration or dose not given beside the values
Target sequence in this assay (K9N7C7 854-2740 limits assumed): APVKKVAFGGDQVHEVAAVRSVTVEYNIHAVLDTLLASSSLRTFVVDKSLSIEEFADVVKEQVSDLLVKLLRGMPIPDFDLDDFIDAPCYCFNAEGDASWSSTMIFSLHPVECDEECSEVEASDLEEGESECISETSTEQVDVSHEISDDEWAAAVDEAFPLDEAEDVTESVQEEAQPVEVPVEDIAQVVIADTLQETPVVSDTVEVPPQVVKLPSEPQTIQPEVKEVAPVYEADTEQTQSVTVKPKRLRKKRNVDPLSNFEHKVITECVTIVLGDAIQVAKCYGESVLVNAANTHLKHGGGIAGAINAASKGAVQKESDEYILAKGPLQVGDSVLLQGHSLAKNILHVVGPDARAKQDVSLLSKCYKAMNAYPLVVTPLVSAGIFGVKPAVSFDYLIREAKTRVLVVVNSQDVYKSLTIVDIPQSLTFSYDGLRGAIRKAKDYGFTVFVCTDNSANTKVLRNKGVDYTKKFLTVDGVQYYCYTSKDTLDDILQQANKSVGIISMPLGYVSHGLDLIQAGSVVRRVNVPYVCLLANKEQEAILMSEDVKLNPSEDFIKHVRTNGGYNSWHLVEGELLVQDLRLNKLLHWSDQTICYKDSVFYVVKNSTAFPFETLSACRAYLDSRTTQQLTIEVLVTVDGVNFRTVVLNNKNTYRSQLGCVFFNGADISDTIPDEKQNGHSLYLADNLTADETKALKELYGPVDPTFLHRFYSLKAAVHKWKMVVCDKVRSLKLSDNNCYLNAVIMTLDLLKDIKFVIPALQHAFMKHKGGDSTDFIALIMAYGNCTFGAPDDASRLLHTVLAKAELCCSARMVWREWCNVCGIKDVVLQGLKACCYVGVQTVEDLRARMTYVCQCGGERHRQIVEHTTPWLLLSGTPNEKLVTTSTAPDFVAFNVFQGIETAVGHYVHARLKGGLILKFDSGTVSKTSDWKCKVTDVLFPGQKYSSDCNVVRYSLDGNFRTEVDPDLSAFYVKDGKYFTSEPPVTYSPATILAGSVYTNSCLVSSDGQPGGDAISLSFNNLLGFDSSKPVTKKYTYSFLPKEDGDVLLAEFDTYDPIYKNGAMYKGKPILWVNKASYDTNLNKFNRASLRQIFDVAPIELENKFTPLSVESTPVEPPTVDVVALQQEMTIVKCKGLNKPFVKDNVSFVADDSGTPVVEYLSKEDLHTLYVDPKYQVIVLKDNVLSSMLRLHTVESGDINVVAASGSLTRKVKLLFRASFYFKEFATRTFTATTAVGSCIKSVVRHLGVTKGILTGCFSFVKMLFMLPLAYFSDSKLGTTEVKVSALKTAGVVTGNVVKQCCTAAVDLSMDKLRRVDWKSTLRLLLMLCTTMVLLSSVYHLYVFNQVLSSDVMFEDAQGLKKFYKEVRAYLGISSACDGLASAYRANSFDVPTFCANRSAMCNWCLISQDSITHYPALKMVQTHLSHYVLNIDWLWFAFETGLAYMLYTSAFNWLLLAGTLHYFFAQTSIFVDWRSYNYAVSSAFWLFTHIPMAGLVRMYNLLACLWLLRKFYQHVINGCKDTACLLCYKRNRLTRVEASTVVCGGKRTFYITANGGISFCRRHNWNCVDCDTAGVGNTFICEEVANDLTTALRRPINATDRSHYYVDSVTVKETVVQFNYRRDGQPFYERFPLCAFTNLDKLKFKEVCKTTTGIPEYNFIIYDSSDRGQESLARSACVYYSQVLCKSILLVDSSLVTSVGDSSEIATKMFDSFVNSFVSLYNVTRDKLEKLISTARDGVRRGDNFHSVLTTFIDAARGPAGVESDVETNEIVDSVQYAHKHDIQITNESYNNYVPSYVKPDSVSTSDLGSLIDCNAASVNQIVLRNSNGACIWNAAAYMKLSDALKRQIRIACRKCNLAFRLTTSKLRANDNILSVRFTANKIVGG

[2] = molecular target: T1, Replicase polyprotein 1ab (Middle East respiratory syndrome-related coronavirus (isolate UnitedKingdom/H123990006/2012) (Betacoronavirus England 1) (Humancoronavirus EMC), UniProt K9N7C7); assay: as §1
[3] = molecular target: T1, Replicase polyprotein 1ab; assay: Binding affinity to MERS-CoV papain-like protease by SPR analysis
How it was run: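 SPR on Biacore T200. Enzyme at 50 µg/mL in 10 mM sodium acetate pH 5.5 amine-coupled to CM5 chip (~10,000 RU); blank flow cells as reference. Compounds 0-50 µM (2-fold series) in PBSP + 0.5 mM TCEP, 2% DMSO, 30 µL/min, 25°C; double-referenced. KD from steady-state responses fit to rectangular hyperbola; rate constants from global 1:1 Langmuir fit.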

[4] = molecular target: T1, Replicase polyprotein 1ab; assay: Competitive-inhibition of MERS-CoV papain-like protease using varying levels of Z-Arg-Leu-Arg-Gly-Gly-AMC as substrate by Dixon-plot analysis
[5] = molecular target: Replicase polyprotein 1ab (Middle East respiratory syndrome-related coronavirus (isolate UnitedKingdom/H123990006/2012) (Betacoronavirus England 1) (Humancoronavirus EMC)) (UniProt K9N7C7); assay: Reversible inhibition of MERS-CoV papain-like protease assessed as recovery of enzyme activity at 125 times IC50 using Z-Arg-Leu-Arg-Gly-Gly-AMC as substrate incubated for 1 hr followed by 2-fold dilution and measured by fluorescence assay
How it was run: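 Dilution method: 4 µM enzyme incubated with compound for 1 h at room temperature in HEPES pH 7.5 assay buffer (2 mM DTT, 0.1 mg/ml BSA, 0.01% Triton X-100). DMSO-only enzyme served as control. Both samples diluted 2-fold, then seven further 2-fold dilutions. Activity read at each step with the continuous Z-RLRGG-AMC fluorescence assay.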

[6] = molecular target: Replicase polyprotein 1ab (Middle East respiratory syndrome-related coronavirus (isolate UnitedKingdom/H123990006/2012) (Betacoronavirus England 1) (Humancoronavirus EMC)) (UniProt K9N7C7); assay: Inhibition of MERS-CoV papain-like protease at 50 uM using Z-Arg-Leu-Arg-Gly-Gly-AMC as substrate preincubated for 5 mins followed by substrate addition and measured for 10 mins by fluorescence assay relative to control
How it was run: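 Confirmation retest run by hand in triplicate at room temperature. Buffer: 50 mM HEPES pH 7.5, 0.01% Triton X-100, 0.1 mg/mL BSA, 2 mM DTT. Enzyme and compound preincubated 5 min, then Z-RLRGG-AMC added to 50 µM final. AMC fluorescence (ex 360/em 450 nm) followed continuously; percent inhibition calculated against DMSO control.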

[7] = molecular target: Replicase polyprotein 1ab (Middle East respiratory syndrome-related coronavirus (isolate UnitedKingdom/H123990006/2012) (Betacoronavirus England 1) (Humancoronavirus EMC)) (UniProt K9N7C7); assay: Binding affinity to 15N-labelled His-tagged Apo-MRES-CoV papain-like protease by TROSY [1H-15N] spectroscopy
[8] = molecular target: Replicase polyprotein 1ab (Middle East respiratory syndrome-related coronavirus (isolate UnitedKingdom/H123990006/2012) (Betacoronavirus England 1) (Humancoronavirus EMC)) (UniProt K9N7C7); assay: Binding affinity to MERS-CoV papain-like protease in presence of Z-Arg-Leu-Arg-Gly-Gly-AMC by SPR analysis
How it was run: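 MERS-CoV PLpro was amine-coupled to a CM5 chip (~10,000 RU), with unmodified reference cells. Compounds (0-50 µM, 2-fold series) were injected with 500 µM Z-RLRGG-AMC substrate present, in PBSP + 0.5 mM TCEP + 2% DMSO at 30 µL/min and 25°C. Data were double-referenced, and KD came from a steady-state hyperbolic fit.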

T1 sequence (K9N7C7 854-2740 limits assumed): as above

Compound	inhibition [1]	IC50 [2]	Kd [3]	also measured
Cc1ccc(S(=O)(=O)n2c(C)cc(C)nc2=O)cc1	11%			
O=Cc1ccc(O)c(O)c1 [PROTOCATECHUALDEHYDE]		239 µM		
O=[N+]([O-])c1ccc(O)c(O)c1 [4-Nitrocatechol]		145 µM		
CC(=O)Nc1ccc(S(=O)(=O)n2c(C)cc(C)nc2=O)cc1	2%			
CC1CCCC(C)N1S(=O)(=O)c1ccc(N)cc1 (configuration not stated)	7%			
O=C(O)c1cc(/N=N/c2ccc(S(=O)(=O)Nc3ccccn3)cc2)ccc1O [SULFASALAZINE]			7.6 to 112 µM	
Nc1ccc(S(=O)(=O)N2CC(=O)NC(=O)C2)cc1	16%			
Cn1c(=O)c2c(nc(NN=C3C(=O)NC(=O)NC3=O)n2C)n(C)c1=O			7.6 to 112 µM	
Cc1ccc(C)c(CSc2nc(C3CCCCC3)c(C#N)c(=O)[nH]2)c1			7.6 to 112 µM	
Cc1cc(C)n(S(=O)(=O)c2ccc(N)cc2)c(=O)n1	73%	20 µM	7.6 to 9.3 µM	Ki [4]: 36.6 µM; inhibition [5]: Active; inhibition [6]: > 50%; Activity [7]: Active
Nc1ccc([N+](=O)[O-])cn1		137 µM		
O=C(O)c1cc(/C=C/c2ccc(N3CCOCC3)cc2)nc2ccccc12			7.6 to 112 µM	
O=[N+]([O-])c1ccc(Cl)c2nonc12		141 µM		
O=C(NC1=CC=CC2C(=O)C=C(c3nn[nH]n3)OC12)c1ccc(OCCCCc2ccccc2)cc1 (configuration not stated)				Activity [8]: inactive; inhibition [6]: > 50%
COCC(=O)/C=C1\Sc2ccccc2N1C			7.6 to 112 µM	

— ChEMBL document CHEMBL4392846, “Identification and design of novel small molecule inhibitors against MERS-CoV papain-like protease via high-throughput screening and molecular modeling” (Bioorg Med Chem, 2019)
